As usually defined, the MIC is the smallest concentration in the dilution series that meets the test's criterion for growth inhibition.

In brackets after ≈: the same amount, converted by molar mass. Activity calls are given as the source filed them.

Tested on in the first experiment: not listed separately
The experiment can be described thus: Antibacterial activity against Proteus vulgaris NCTC 4175 strain; na = not active. Format: functional.
Settings: not given
On to `COc1cccc(C(=O)Nc2cc(C(=O)Nc3cc(C(=O)Nc4cc(C(=O)NCCCN(C)C)n(C)c4)n(C)c3)n(C)c2)c1`, for which the MIC entry is “inactive”.

Regarding `COc1ccc(CC(=O)Nc2cc(C(=O)Nc3cc(C(=O)Nc4cc(C(=O)NCCCN(C)C)n(C)c4)n(CCC(C)C)c3)n(C)c2)cc1`, the MIC entry was “inactive”.

For the next experiment, the system named is Proteus vulgaris. The experiment can be described thus: Antibacterial activity against Proteus vulgaris NCTC 4175 strain. In kind it is functional.
Settings: not given
As to `CC(C)n1cc(NC(=O)c2cc(NC=O)cn2C)cc1C(=O)Nc1cc(C(=O)NCCCN2CCCC2)n(C)c1`, the MIC is 150 µM (≈ 82.6 µg/mL).

The subject of another experiment is Aspergillus niger. As to the kind of experiment: Antifungal activity against Aspergillus niger IMI17454 strain. In kind it is functional. The note with it: Aspergillus niger; read-out: MIC.
For `CC(C)n1cc(NC(=O)c2cc(NC=O)cn2C)cc1C(=O)Nc1cc(C(=O)NCCCN2CCCC2)n(C)c1`, the MIC stood at 150 µM (≈ 82.6 µg/mL).

For `COc1cccc(C(=O)Nc2cc(C(=O)Nc3cc(C(=O)Nc4cc(C(=O)NCCCN(C)C)n(C)c4)n(C)c3)n(C)c2)c1`, the MIC came to 140 µM (≈ 84.4 µg/mL).

As for `COc1ccc(CC(=O)Nc2cc(C(=O)Nc3cc(C(=O)Nc4cc(C(=O)NCCCN(C)C)n(C)c4)n(CCC(C)C)c3)n(C)c2)cc1`, the minimal inhibitory concentration (MIC) came to 15.9 µM (≈ 10.7 µg/mL).

The next experiment relates to Staphylococcus aureus. As to the kind of experiment: Antibacterial activity against methicillin-resistant Staphylococcus aureus (MRSA) PHLS M1 strain. Format: functional.
Settings: not given
In a few lines:
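Read-out is the minimum inhibitory concentration, reported in µM. Amoxycillin is tested alongside as the reference antibiotic.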
`CC(C)n1cc(NC(=O)c2cc(NC=O)cn2C)cc1C(=O)Nc1cc(C(=O)NCCCN2CCCC2)n(C)c1` gave an MIC of 75.2 µM (≈ 41.4 µg/mL).

Another experiment relates to Staphylococcus aureus. As to the kind of experiment: Antibacterial activity against MRSA PHLS M1 strain. In kind it is functional.
Settings: not given
Compound `COc1ccc(CC(=O)Nc2cc(C(=O)Nc3cc(C(=O)Nc4cc(C(=O)NCCCN(C)C)n(C)c4)n(CCC(C)C)c3)n(C)c2)cc1` returned a minimum inhibitory concentration (MIC) of 63.6 µM (≈ 42.8 µg/mL).

Tested on in a further experiment: not listed separately
As to the kind of experiment: Antifungal activity against Candida albicans NCPF 3179 strain; na = not active. Format: functional.
Settings: not given
With `CC(C)n1cc(NC(=O)c2cc(NC=O)cn2C)cc1C(=O)Nc1cc(C(=O)NCCCN2CCCC2)n(C)c1`, the MIC entry is “inactive”.

With `COc1cccc(C(=O)Nc2cc(C(=O)Nc3cc(C(=O)Nc4cc(C(=O)NCCCN(C)C)n(C)c4)n(C)c3)n(C)c2)c1`, the MIC result is “inactive”.

The test system of another experiment is Staphylococcus aureus. The experiment can be described thus: Antibacterial activity against MRSA PHLS M1 strain; na = not active. Format: functional, organism-based.
Settings: not given
Regarding `COc1cccc(C(=O)Nc2cc(C(=O)Nc3cc(C(=O)Nc4cc(C(=O)NCCCN(C)C)n(C)c4)n(C)c3)n(C)c2)c1`, the MIC result was “inactive”.

A further experiment deals with Enterococcus faecalis. The experiment can be described thus: Antibacterial activity against Streptococcus faecalis NCTC 775 strain=. Format: functional.
Settings: not given
In the case of `COc1cccc(C(=O)Nc2cc(C(=O)Nc3cc(C(=O)Nc4cc(C(=O)NCCCN(C)C)n(C)c4)n(C)c3)n(C)c2)c1`, inhibition of growth (MIC) required 140 µM (≈ 84.4 µg/mL).

A further experiment concerns Escherichia coli. The experiment can be described thus: Antibacterial activity against Escherichia coli NCTC 9001 strain.
Settings: not given
In kind it is functional.
For the compound `CC(C)n1cc(NC(=O)c2cc(NC=O)cn2C)cc1C(=O)Nc1cc(C(=O)NCCCN2CCCC2)n(C)c1`, the MIC result is “inactive”.

The subject of the next experiment is Aspergillus nidulans. The experiment can be described thus: Antifungal activity against Aspergillus nidulans CABI 0160037 strain. Format: functional.
Settings: not given
Regarding `CC(C)n1cc(NC(=O)c2cc(NC=O)cn2C)cc1C(=O)Nc1cc(C(=O)NCCCN2CCCC2)n(C)c1`, the lowest concentration to inhibit growth (MIC) was 150 µM (≈ 82.6 µg/mL).

With `COc1cccc(C(=O)Nc2cc(C(=O)Nc3cc(C(=O)Nc4cc(C(=O)NCCCN(C)C)n(C)c4)n(C)c3)n(C)c2)c1`, inhibition of growth (MIC) required 69.8 µM (≈ 42.1 µg/mL).

Compound `COc1ccc(CC(=O)Nc2cc(C(=O)Nc3cc(C(=O)Nc4cc(C(=O)NCCCN(C)C)n(C)c4)n(CCC(C)C)c3)n(C)c2)cc1` came in with a minimum inhibitory concentration (MIC) of 15.9 µM (≈ 10.7 µg/mL).

The subject of a further experiment is Mycolicibacterium fortuitum. As to the kind of experiment: Antibacterial activity against Mycobacterium fortuitum NCTC 10394 strain.
Settings: not given
In kind it is functional.
`CC(C)n1cc(NC(=O)c2cc(NC=O)cn2C)cc1C(=O)Nc1cc(C(=O)NCCCN2CCCC2)n(C)c1` returned an MIC of 150 µM (≈ 82.6 µg/mL).

`COc1ccc(CC(=O)Nc2cc(C(=O)Nc3cc(C(=O)Nc4cc(C(=O)NCCCN(C)C)n(C)c4)n(CCC(C)C)c3)n(C)c2)cc1` came in with a minimum inhibitory concentration (MIC) of 15.9 µM (≈ 10.7 µg/mL).

Tested on in a further experiment: not listed separately
As to the kind of experiment: Antibacterial activity against Enterobacter cloacae NCTC 10005 strain. In kind it is functional.
Settings: not given
The compound `CC(C)n1cc(NC(=O)c2cc(NC=O)cn2C)cc1C(=O)Nc1cc(C(=O)NCCCN2CCCC2)n(C)c1` gave an MIC of 75.2 µM (≈ 41.4 µg/mL).

In another experiment the test system is Enterococcus faecalis. As to the kind of experiment: Antibacterial activity against Streptococcus faecalis NCTC 775 strain. Format: functional.
Settings: not given
With `CC(C)n1cc(NC(=O)c2cc(NC=O)cn2C)cc1C(=O)Nc1cc(C(=O)NCCCN2CCCC2)n(C)c1`, the minimum inhibitory concentration (MIC) stood at 75.2 µM (≈ 41.4 µg/mL).

In turn, `COc1ccc(CC(=O)Nc2cc(C(=O)Nc3cc(C(=O)Nc4cc(C(=O)NCCCN(C)C)n(C)c4)n(CCC(C)C)c3)n(C)c2)cc1` returned a minimum inhibitory concentration (MIC) of 15.9 µM (≈ 10.7 µg/mL).

For the next experiment, the system named is Candida albicans. As to the kind of experiment: Antifungal activity against Candida albicans NCPF 3179 strain. Format: functional. The note with it: Candida albicans; read-out: MIC.
In the case of `COc1ccc(CC(=O)Nc2cc(C(=O)Nc3cc(C(=O)Nc4cc(C(=O)NCCCN(C)C)n(C)c4)n(CCC(C)C)c3)n(C)c2)cc1`, the minimal inhibitory concentration (MIC) came out at 15.9 µM (≈ 10.7 µg/mL).

Another experiment relates to Mycolicibacterium fortuitum. The experiment can be described thus: Antibacterial activity against Mycobacterium fortuitum NCTC 10394 strain=. In kind it is functional.
Settings: not given
`COc1cccc(C(=O)Nc2cc(C(=O)Nc3cc(C(=O)Nc4cc(C(=O)NCCCN(C)C)n(C)c4)n(C)c3)n(C)c2)c1` gave an MIC of 140 µM (≈ 84.4 µg/mL).

Another experiment deals with Escherichia coli. As to the kind of experiment: Antibacterial activity against Escherichia coli NCTC 9001 strain. Format: functional, organism-based.
Settings: not given
As to `COc1cccc(C(=O)Nc2cc(C(=O)Nc3cc(C(=O)Nc4cc(C(=O)NCCCN(C)C)n(C)c4)n(C)c3)n(C)c2)c1`, the MIC result was “inactive”.

With `COc1ccc(CC(=O)Nc2cc(C(=O)Nc3cc(C(=O)Nc4cc(C(=O)NCCCN(C)C)n(C)c4)n(CCC(C)C)c3)n(C)c2)cc1`, the MIC result is “inactive”.

The test system of the next experiment is Klebsiella aerogenes. As to the kind of experiment: Antibacterial activity against Klebsiella aerogenes WRL CN 345 strain. Format: functional, WRL CN 375. The note with it: Klebsiella aerogenes, WRL CN 375; read-out: MIC.
As to `CC(C)n1cc(NC(=O)c2cc(NC=O)cn2C)cc1C(=O)Nc1cc(C(=O)NCCCN2CCCC2)n(C)c1`, the MIC is 37.6 µM (≈ 20.7 µg/mL).

Consider `COc1cccc(C(=O)Nc2cc(C(=O)Nc3cc(C(=O)Nc4cc(C(=O)NCCCN(C)C)n(C)c4)n(C)c3)n(C)c2)c1`, for which the MIC came to 140 µM (≈ 84.4 µg/mL).

Take `COc1ccc(CC(=O)Nc2cc(C(=O)Nc3cc(C(=O)Nc4cc(C(=O)NCCCN(C)C)n(C)c4)n(CCC(C)C)c3)n(C)c2)cc1`: the minimum inhibitory concentration (MIC) came to 15.9 µM (≈ 10.7 µg/mL).

The next experiment concerns Enterobacter cloacae. The experiment can be described thus: Antibacterial activity against Enterobacter cloacae NCTC 10005 strain. Format: functional, organism-based.
Settings: not given
Consider `COc1cccc(C(=O)Nc2cc(C(=O)Nc3cc(C(=O)Nc4cc(C(=O)NCCCN(C)C)n(C)c4)n(C)c3)n(C)c2)c1`, for which the MIC result is “inactive”.

`COc1ccc(CC(=O)Nc2cc(C(=O)Nc3cc(C(=O)Nc4cc(C(=O)NCCCN(C)C)n(C)c4)n(CCC(C)C)c3)n(C)c2)cc1`: the MIC result is “inactive”.

The next experiment relates to Staphylococcus aureus. As to the kind of experiment: Antibacterial activity against Staphylococcus aureus NCTC 6571 strain. Format: functional.
Settings: not given
As for `CC(C)n1cc(NC(=O)c2cc(NC=O)cn2C)cc1C(=O)Nc1cc(C(=O)NCCCN2CCCC2)n(C)c1`, the MIC stood at 150 µM (≈ 82.6 µg/mL).

`COc1cccc(C(=O)Nc2cc(C(=O)Nc3cc(C(=O)Nc4cc(C(=O)NCCCN(C)C)n(C)c4)n(C)c3)n(C)c2)c1` had an MIC of 69.8 µM (≈ 42.1 µg/mL).

The compound `COc1ccc(CC(=O)Nc2cc(C(=O)Nc3cc(C(=O)Nc4cc(C(=O)NCCCN(C)C)n(C)c4)n(CCC(C)C)c3)n(C)c2)cc1` yielded an MIC of 15.9 µM (≈ 10.7 µg/mL).

For the origin of these results see ChEMBL document CHEMBL1137088, “Distamycin analogues with enhanced lipophilicity: synthesis and antimicrobial activity” (2004).
